Bioassay records from PubChem.
An excerpt weighted towards active compounds, which were near 1.8% of everything screened.
LEDGF integ inh – blocks HIV-1 LEDGF/p75-dependent DNA integration; TR-FRET IN-LEDGF/p75 DNA integration, Eu/Cy5; 370,000 tested, 0.64% active; inhibition, % at 3.7 µM;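 active = inhibition above the screen-wide mean plus 3 SD, cut at about 13% in these data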;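 note: signal is the Cy5 over europium emission ratio at 671 and 618 nm; 0% = plate median of compound wells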
CASP6 VEID inh – inhibitors of human caspase-6 | P55212 | purified caspase-6, Z-VEID-R110 cleavage fluorescence | inhibition, % at 12.5 µM | 350,000 tested, 0.53% active;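 active = mean inhibition across replicates at least about 35%, with every replicate also reaching that limit, limit read from the data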;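 note: 0% = median of neutral control wells and 100% = no fluorescence left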
Target sequence (P55212 24-179 limits assumed): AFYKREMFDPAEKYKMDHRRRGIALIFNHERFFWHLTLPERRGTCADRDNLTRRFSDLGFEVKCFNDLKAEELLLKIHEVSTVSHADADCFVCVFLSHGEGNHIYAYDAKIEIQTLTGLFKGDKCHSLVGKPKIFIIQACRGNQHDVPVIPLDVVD
Target sequence (P55212 194-293 limits assumed): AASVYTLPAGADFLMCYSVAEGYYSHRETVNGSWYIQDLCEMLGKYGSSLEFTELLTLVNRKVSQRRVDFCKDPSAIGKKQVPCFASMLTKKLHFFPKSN
TDP2 inh – TDP2 (human) inhibition, absorbance primary screen | inhibition, % at 12.8 µM | 370,000 tested, 0.34% active | O95551 | recombinant TDP2, T5PNP hydrolysis, p-nitrophenol absorbance 415 nm;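 active = inhibition above the mean of all tested compounds plus 3 SD, set per campaign, cut at about 25% in these data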;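 note: 0% = DMSO with enzyme and 100% = buffer with substrate but no TDP2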
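System: recombinant human TDP2 / Amount: 120 nM TDP2 per well / Also added: 5 mM T5PNP chromogenic substrate / Doses: 12.8 µM single point, 1% DMSO / Incubation: 2 h at 37 °C / Detection: p-Nitrophenol epi absorbance / Evaluation: % inhibition relative to enzyme-containing and enzyme-free wells / Repeats: singlicate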
MBD2 DNA inh – blocks human MBD2 binding to methylated DNA | inhibition, % at 4.4 µM | AID 686964 | TR-FRET, MBD2 binding to methylated oligonucleotide | 370,000 tested, 0.31% active; in the data active = inhibition above about 13%
NSD2 inh – blocks human histone methyltransferase NSD2. O96028. NSD2 peptide methylation, AlphaScreen, 120 min. inhibition, % at 12.5 µM. 310,000 tested, 0.54% active; in the data active = inhibition above about 50%
UHRF1 MBD2 ctr – blocks human UHRF1 binding to methylated DNA. Q96T88. UHRF1 binding to methylated oligo, TR-FRET. inhibition, % at 4.4 µM. 370,000 tested, 0.75% active. AID 687016; in the data active = inhibition above about 21%;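 note: UHRF1 SRA domain binding a hemimethylated CpG hairpin DNA probe; 0% = median of test compound wells and 100% = reference inhibitor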
Starred values were filed as active, the others as inactive; . = no result given.

SMILES | LEDGF integ inh | CASP6 VEID inh | TDP2 inh | MBD2 DNA inh | NSD2 inh | UHRF1 MBD2 ctr
Cc1noc(C)c1S(=O)(=O)Nc1ccc2c(c1)C(=O)N([C@@H](C)CO)C[C@H](C)[C@H](CN(C)C(=O)Cc1ccccc1)OCCCC[C@H](C)O2 | . | 2 | . | . | . | .
CC(=O)Nc1cc(-c2ccc(N3CCN(C)CC3)cc2)cn2c(-c3ccc(S(C)(=O)=O)cc3)cnc12 | 1 | -24 | 4 | 2 | 1 | 25*
CCOC(=O)c1oc2ccc(CNC(C)(C)C)c(Cl)c2c1C | 3 | -3 | -13 | -3 | . | 97*
O=c1cc(-c2c(O)c3ccccc3n(Cc3ccccc3)c2=O)[nH][nH]1 | -3 | 56* | -8 | -1 | 0 | 0
Cc1nn(-c2ccccc2)c2c1P(=O)(O)/C(=C1\N(C)c3ccccc3C1(C)C)C=N2 | -1 | 40* | -8 | -2 | -4 | -1
CC(CO)NS(=O)(=O)c1cc(Cl)ccc1F (stereo not drawn) | -4 | 0 | 5 | 12 | . | 26*
CCOC(=O)c1ccc(Nc2cnc3ccccc3n2)cc1 | 5 | -1 | -15 | 4 | -2 | 3
COCCn1c(C)cc(C(=O)COC(=O)c2cccc(O)c2)c1C | -1 | 1 | -17 | 0 | . | 16
CN(Cc1ccccc1)C(=O)C1CCC(CNS(=O)(=O)c2cccc3cccnc23)CC1 (stereo not drawn) | -1 | 2 | -4 | 4 | -2 | 32*
CC[n+]1c(/C=C/C=C/N(C(C)=O)c2ccccc2)sc2ccccc21 | 17* | . | 5 | -8 | 25 | -20
O=C(Nc1ccc(F)c(Cl)c1)c1cc(C2CCCN(S(=O)(=O)c3cccc4cccnc34)C2)on1 (stereo not drawn) | 4 | 36* | -5 | -6 | -4 | -1
CC(Oc1ccccc1)C(=O)Nc1cccc(NC(=O)c2ccco2)c1 (stereo not drawn) | 3 | 39* | -15 | -7 | 7 | 4
CCOC(=O)[C@H]1[C@H]2COc3ccc(Cl)cc3[C@@H]2N2C(=O)CN(Cc3ccc(OC)cc3)C(=O)[C@@]12C | 0 | 1 | 13 | -4 | . | -1
Cc1ccc(S(=O)(=O)Nc2ccc3c(c2)C(=O)N([C@H](C)CO)C[C@H](C)[C@@H](CN(C)S(=O)(=O)c2ccc(F)cc2)O3)cc1 | . | 0 | . | . | . | .
O=C(NCC[C@H]1CC[C@@H](NS(=O)(=O)c2ccc(Cl)cc2)[C@@H](CO)O1)c1ccc2c(c1)OCO2 | . | 0 | . | . | . | .
COC(CNC(=O)c1ccc2c3c(onc13)-c1ccccc1C2=O)OC | 2 | 50* | 4 | -7 | . | -1
CN(C)c1cccc(C(=O)OCc2cc(=O)oc3cc(O)ccc23)c1 | 5 | . | 4 | 8 | . | 24*
C[C@H](CO)N1C[C@H](C)[C@@H](CN(C)C(=O)c2cccc(F)c2)Oc2cc(-c3ccncc3)ccc2S1(=O)=O | . | -3 | . | . | . | .
Cc1ccc(N=C2NC(=O)/C(=C\c3ccco3)S2)cc1 | 4 | . | 4 | 0 | 4 | 0
CN1C(=O)c2cc(NC(=O)C3CC3)ccc2OC[C@H]2O[C@@H](CC(=O)O)CC[C@@H]21 | . | 37* | . | . | . | .
Cc1nnc(NC(=O)C2CC(=O)N(c3ccc4c(c3)OCCO4)C2)s1 (stereo not drawn) | 4 | 18 | -1 | 3 | -1 | 0
CC1CCN(C(=O)COC(=O)c2ccc([N+](=O)[O-])o2)CC1 | 0 | 52* | 4 | -6 | 48 | -2
COc1ccc(C(=O)N/N=C/c2ccc(OC)c(COc3ccccc3)c2)cc1 | 6 | -3 | -10 | 0 | -2 | -5
CC(C)C#Cc1cnc2c(c1)C(=O)N([C@@H](C)CO)C[C@@H](C)[C@H](CN(C)C(=O)Nc1ccc(F)cc1)O2 | . | 3 | . | . | . | .
CCOc1ccccc1OCC(=O)Nc1ccc(S(=O)(=O)N(C)C)cc1 | 1 | . | 6 | -6 | 1 | 47*
CCCN1[C@H](C(=O)OC)[C@@H](CO)[C@@H]2Cn3c(ccc(C4=CCCCC4)c3=O)[C@@H]21 | . | 2 | . | . | . | .
